According to the RNAGym collection of RNA variant scans (doi:10.1126/science.aae0568):
Fewer inactive variants are shown than the library holds.

B1: tRNA (parent)
chain: GUUCCGUUGGCGUAAUGGUAACGCGUCUCCCUCCUAAGGAGAAGACUGCGGGUUCGAGUCCCGUACGGAACG

Variants of: B1
Assay: yeast fitness relative to wild type (ratio to wild type); higher = fitter; tRNA-Arg(CCU), competitive growth, 37 C, YPD
How it was run: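 A pool of Saccharomyces cerevisiae strains, each with a tRNA-Arg(CCU) gene variant at the native genomic locus, was competed in YPD at 37°C for 24 hours across six parallel replicates. The variants had been chemically synthesised at a 3% per-site mutation rate over 69 sites, and gene amplicons before and after competition were read by 100-nucleotide paired-end sequencing. Darwinian fitness relative to wild type rested on changes in genotype frequencies. Genotypes required ≥ 100 starting reads, and estimates < 0.5 were set to 0.5.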

| Variant | yeast fitness |
| --- | --- |
| GUUCCGUUGGCGUAAUGGUAACGCAUCUCCCUCCUAAGGAGAAGACUGCGGGUUUGAGUCCCGUACGGCACG [G25A C55U A69C] | 0.639 |
| GUUCCGUUGGCGUAAUGGUAACGCAUCUCCCUCCUAAGGAGAAGACUGCUGGUUCGAGUCCCGUACGGAACG [G25A G50U] | 0.826 |
| GUUCCGUUGGCGUAAUGGUAACGCAUCUCCCUCCUAAGGAGAAGACUGCAGGUUCGAGUCCCGUACGGAACG [G25A G50A] | 0.997 |
| GUUCCGUUGGCGUAAUGGUAACGCAUCUCCCUCCUAAGGAAAUGACUGCGGGUUCGAGUCCCGUACGGAACG [G25A G41A A43U] | ≤ 0.5 |
| GUUCCGUUGGCGUAAUGGUAACGCAUCUCCUUCCUAAGGAGAAGACUGCGGGUUCGAGUCCCGUACGGACCG [G25A C31U A70C] | 0.731 |
| GUUCCGUUGGCGUAAUGGUAACGCAUCUCCCUCCUAAGGAGAAGACUGCGGGUUCGAGUAGCGUUCGGAACG [G25A C60A C61G A65U] | ≤ 0.5 |
| GUUCCGUUGGCGUAAUGGUAACGCAUCUCCCUCCUAAGGAAAAGAAUGCGGGUUCGAGUCCCGUACGGCACG [G25A G41A C46A A69C] | 0.935 |
| GUUCCGUUGGCGUAAUGGUAACGCAUCUCCCUCCUAAGGAGAAGACUACGGGUUCGAGUCCGGUACGGUACG [G25A G48A C62G A69U] | 0.749 |
| GUUCCGUUGGCGUAAUGGUAACGCAUCUCCCUCAUAAGGAGAAGACUGCGGGUUCGAGUCCCGUUCGGAACG [G25A C34A A65U] | 0.616 |
| GUUCCGUUGGCGUAAUGGUAACGCAUCUCCCUCCUAAGGAGAACACUGCGGGUUCGAGUCGCGUACGGAACG [G25A G44C C61G] | 0.526 |
| GUUCCGUUGGCGUAAUGGUAACGCAUCUCCCUCCUAAGGAGAAGACUGCGGGUUCGAGUCUCGUACGGCACG [G25A C61U A69C] | 0.637 |
| GUUCCGUUGGCGUAAUGGUAACGCAUCUCCCUCCUAAGGAGAAGACUGCGGAUUCGGGUCCCGUACAGAACG [G25A G52A A57G G67A] | ≤ 0.5 |
| GUUCCGUUGGCGUAAUGGUAACGCAUCUCCCUCUUUAGGAGAAGACUGCGGGUUCGAGUUCCGUACGGAACG [G25A C34U A36U C60U] | ≤ 0.5 |
| GUUCCGUUGGCGUAAUGGUAACGCAUCUCCCUCCUAAGGAGAAGAGUGCGGGUUCGAGUCCCGUACGGAACG [G25A C46G] | 0.99 |
| GUUCCGUUGGCGUAAUGGUAACGCAUCUCCCUCCUAAGGAGAAGAUUGCGGGUUCGAGUCCCGUACGGAACG [G25A C46U] | 0.938 |
| GUUCCGUUGGCGUAAUGGUAACGCAUCUCCCUCCUAAGGACAAGACUGCGGGUUCGUGUCCCGUACGGAACG [G25A G41C A57U] | 0.649 |
| GUUCCGUUGGCGUAAUGGUAACGCAUCUCCCUCCUAAGGAGAAGACUGCGGGUUCGAGUCCAGUACGGAACG [G25A C62A] | 0.843 |
| GUUCCGUUGGCGUAAUGGUAACGCAUCUCCCUCCUAAGGAGAAGACUGCGGGUUCGAGUCCUGUACGGAACG [G25A C62U] | 0.931 |
| GUUCCGUUGGCGUAAUGGUAACGCAUCUCCCUCCUAAGGAGAAGACUGCGGGUUCGAGUCCGGUACGGAACG [G25A C62G] | 0.855 |

| Variant | yeast fitness |
| --- | --- |
| GUUCCGUUGGCGUAAUGGUAACGCAUCUCCCUCCUAAGGAGAAGACUGUGGGUUCGAGUCCCGUUCGGAACG [G25A C49U A65U] | 0.849 |
| GUUCCGUUGGCGUAAUGGUAACGCAUCUCCCUCCUAAGGAGAAGACUGUGGGUUUGCGUCCCGUACGGAACG [G25A C49U C55U A57C] | ≤ 0.5 |
| GUUCCGUUGGCGUAAUGGUAACGCAUCUCCCUCCUAAGGAGAAGACUGCGGAUUCGAGUCCCGUACGGAUCG [G25A G52A A70U] | 0.666 |
| GUUCCGUUGGCGUAAUGGUAACGCAUCUCCCUCCUAAGGAGAAGACUGCGGGUUUGAGCCCCGUCCGGAACG [G25A C55U U59C A65C] | ≤ 0.5 |
| GUUCCGUUGGCGUAAUGGUAACGCAUCUCCCUCCUAAGCAGAAGACUGCGGGUUCGAGUCCCGUACGGAACG [G25A G39C] | 0.755 |
| GUUCCGUUGGCGUAAUGGUAACGCAUCUCCUUCCUAAGGAGAAGACUGCGGGUUGGAGUCUAGUACGGAACG [G25A C31U C55G C61U C62A] | 0.598 |
| GUUCCGUUGGCGUAAUGGUAACGCAUCUCCUUCCUAAGGAGAAGACUGCGGGUUCGAGUCCCGUAUGGAACG [G25A C31U C66U] | 0.761 |
| GUUCCGUUGGCGUAAUGGUAACGCAUCUCCCUCCUAAGGAGAAGACUGCGCGUUCGAGUCCCGUAUGGAACG [G25A G51C C66U] | ≤ 0.5 |
| GUUCCGUUGGCGUAAUGGUAACGCAUCUCCCUCCUAAGGACAAGACUGCGGGUUCGAGUCCCGUAUGGAACG [G25A G41C C66U] | 0.755 |
| GUUCCGUUGGCGUAAUGGUAACGCAUCUCCCUCCUAAGGAGAAAACUGCGGGUUCGAGUCCCGUACGGAACG [G25A G44A] | 0.841 |
| GUUCCGUUGGCGUAAUGGUAACGCAUCUCCCUCCUAAGGAGAAGACUGCGGGUUCGAGUCCCGUAUGGAACG [G25A C66U] | 0.902 |
| GUUCCGUUGGCGUAAUGGUAACGCAUCUCCCUCCUAAGGAGAAGACUGCGGGUUCGAGUCCCGUAAGGAACG [G25A C66A] | 0.631 |
| GUUCCGUUGGCGUAAUGGUAACGCAUCUCCCUCCUAAGGAGAAGAGUGCGGGAUCGAGUCCCGUCCGGAACG [G25A C46G U53A A65C] | ≤ 0.5 |
| GUUCCGUUGGCGUAAUGGUAACGCAUCUCCCUCCUAAGGAGAAGACUGUGGGUUCGAGUCCCGUACGGAACG [G25A C49U] | 0.991 |
| GUUCCGUUGGCGUAAUGGUAACGCAUCUCCUUCCUAACGAGAAGACUGCGGGUUCGAGUCCCGUACGGAACG [G25A C31U G38C] | 0.881 |
| GUUCCGUUGGCGUAAUGGUAACGCAUCUCCCUCCUAAGGAGAAGACUGCGGGUUCGAGUGACAUACGGAACG [G25A C60G C61A G63A] | ≤ 0.5 |
| GUUCCGUUGGCGUAAUGGUAACGCAUCUCCCUCCUAAGGAGAAGAUUGCGGGUUCGAGUCCGGUACGGAACG [G25A C46U C62G] | 0.739 |
| GUUCCGUUGGCGUAAUGGUAACGCAUCUCCCUCCUAAGGAGAAGACUGCAGGUUCGAGUCCCGUACGGCACG [G25A G50A A69C] | 0.676 |
| GUUCCGUUGGCGUAAUGGUAACGCAUCUCCCUCCUAAGGACAAGACUGCGGGUGCGAGUCUCGUACGGAACG [G25A G41C U54G C61U] | ≤ 0.5 |
